Data: ChEMBL document CHEMBL1122555, “Design, synthesis, and testing of potential antisickling agents. 3. Ethacrynic acid” (J Med Chem, 1984)

Assays:
Format in all cases: ADME
[1] = Compound was evaluated, at a concentration of 10 mM acid, for its ability to increase the solubility of sickle hemoglobin; conditions: 10000 µM
How it was run: (§1)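 Sodium salt of acid (made with 1 equiv NaHCO3, 0.18 M stock in 0.15 M phosphate pH 7.4) diluted into HbS (~35 g %, 0.15 M phosphate), deoxygenated with dithionite, sealed in EPR tubes; final drug 5–40 mM. Spun alongside deoxy-HbS buffer control and 40 mM phenylalanine control; solubility at 35 °C, g/dL. Ratio = drug/control solubility; % increase relative to initial minus control; SD reported.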

[2] = Compound was evaluated, at a concentration of 40 mM acid, the solubility ratio is obtained by dividing the solubility of sickle hemoglobin (HbS) with the compound (grams per deciliter) by the solubility of the untreated sample (grams per deciliter); conditions: 40000 µM; how it was run: as §1
[3] = Compound was evaluated, at a concentration of 40 mM acid, for its ability to increase the solubility of sickle haemoglobin; conditions: 40000 µM; how it was run: as §1
[4] = Compound was evaluated, at a concentration of 20 mM acid, for its ability to increase the solubility of sickle hemoglobin; conditions: 20000 µM; how it was run: as §1
[5] = Compound was evaluated, at a concentration of 5 mM acid, for its ability to increase the solubility of sickle hemoglobin; conditions: 5000 µM; how it was run: as §1
[6] = Compound was evaluated, at a concentration of 20 mM acid, the solubility ratio is obtained by dividing the solubility of sickle hemoglobin (HbS) with the compound (grams per deciliter) by the solubility of the untreated sample (grams per deciliter); conditions: 20000 µM; how it was run: as §1
[7] = Compound was evaluated, at a concentration of 10 mM acid, the solubility ratio is obtained by dividing the solubility of sickle hemoglobin (HbS) with the compound (grams per deciliter) by the solubility of the untreated sample (grams per deciliter); conditions: 10000 µM; how it was run: as §1
[8] = Compound was evaluated, at a concentration of 5 mM acid, the solubility ratio is obtained by dividing the solubility of sickle hemoglobin (HbS) with the compound (grams per deciliter) by the solubility of the untreated sample (grams per deciliter); conditions: 5000 µM; how it was run: as §1
[9] = Compound was evaluated, at a concentration of 40 mM acid, for its ability to increase the solubility of sickle hemoglobin; conditions: 40000 µM; how it was run: as §1

| SMILES | HbS solubilized [1] [%] | Solubility ratio [2] | HbS solubilized [3] [%] | HbS solubilized [4] [%] | HbS solubilized [5] [%] | Solubility ratio [6] | Solubility ratio [7] | Solubility ratio [8] | HbS solubilized [9] [%] |
| --- | --- | --- | --- | --- | --- | --- | --- | --- | --- |
| O=C(O)COCc1ccc(Cl)c(Cl)c1 | 42.6 | 1.345 | 88 | 82.3 | 22.1 | 1.321 | 1.166 | 1.087 |  |
| O=C(O)COCc1ccc(Br)cc1 | 25.8 | 1.398 |  | 51 | 13 | 1.233 | 1.118 | 1.059 | 87.7 |
| C=C(CC)C(=O)c1ccc(OCC(=O)O)c(Cl)c1Cl [ETHACRYNIC ACID] | 39.5 | 1.375 |  | 76.2 | 25.3 | 1.317 | 1.166 | 1.106 | 89.4 |
